Calls of active or inactive are those of the source. The rule behind the calls is not given here.
Assays:
[1] = target: Enoyl-CoA hydratase, mitochondrial (Homo sapiens, UniProt P30084); test: Binding affinity to ECHS1 in SILAC-labeled human MDA-MB-231 cells lysate by mass spectrometry based kinAffinity assay; format: subcellular
How it was run: (§1)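 Chemical proteomics: MDA-MB-231 lysate bound to matrix of immobilized broad kinase inhibitors at several densities (BC50), then competed with increasing free compound (CC50); proteins quantified by mass spectrometry, Kd via Cheng-Prusoff. Two competition formats run in parallel to check equilibrium.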

[2] = target: TANK-binding kinase 1-binding protein 1 (Homo sapiens, UniProt A7MCY6); test: Binding affinity to TBKBP1 in SILAC-labeled human MDA-MB-231 cells lysate by mass spectrometry based kinAffinity assay; format: subcellular
How it was run: (§2)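 MDA-MB-231 lysate applied to KinAffinity matrix of immobilized broadband kinase inhibitors at graded densities to obtain BC50 per target. Competition then run with increasing free compound to give CC50; Kd derived by Cheng-Prusoff. Two competition experiments in parallel to check equilibrium, one with lysate pre-incubated with compound before adding matrix. Quantitation by mass spectrometry.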

[3] = Toxicity in mouse allografted with AXL expressing mouse MXT cells assessed as weight loss at 15 mg/kg, ip qd administered 21 consecutive days; format: organism-based; settings: in vivo
[4] = Antitumor activity against AXL expressing mouse MXT cells allografted in mouse assessed as reduction in tumor size at 15 mg/kg, ip qd administered 21 consecutive days relative to control; format: functional; design: scale not given: the % may be the effect or the level left
How it was run: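 MXT mammary tumor cells implanted subcutaneously, grown to about 125 mm3, then dosed ip once daily for 21 consecutive days at 5 or 15 mg/kg vs vehicle, 7 animals/group; tumor size compared with vehicle after 3 weeks, survival also recorded.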

[5] = Antitumor activity against AXL expressing mouse MXT cells allografted in mouse assessed as survival time at 5 mg/kg, ip qd administered 21 consecutive days (reference value: 100%); format: functional
How it was run: (§3)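 MXT mammary tumour cells implanted subcutaneously and staged to about 125 mm3. Dosing then began: once daily ip for 21 consecutive days, at 5 or 15 mg/kg, alongside a vehicle group, with 7 animals per group. Survival in days was recorded for each animal and given as mean ± SD, and as T/C% against the vehicle group (vehicle = 100%).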

[6] = Antitumor activity against AXL expressing mouse MXT cells allografted in mouse assessed as survival time at 15 mg/kg, ip qd administered 21 consecutive days; format: functional; how it was run: as §3
MDA-MB-231 [7] = test: Antimetastatic activity against human MDA-MB-231 cells xenografted in mouse assessed as reduction in lung metastasis at 30 mg/kg, ip bid measured 3 times per week starting at day 12 by hematoxylin and eosin staining based assay relative to control; format: functional; design: scale not given: the % may be the effect or the level left
How it was run: (§4)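 Female SCID/Beige mice inoculated with 2 x 10^6 MDA-MB-231 cells in HBSS:Matrigel (1:1) into third mammary fat pad under ketamine/xylazine. Test agent 30 mg/kg ip twice daily (12 h apart) in PEG400/H2O 70:30, or paclitaxel 10 mg/kg iv three times weekly; 10 mice/group. Tumors measured three times weekly from day 12; lungs and lymph nodes excised, formalin-fixed, nodes H&E-scored (mean ± SEM).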

[8] = target: Cyclin-dependent kinase 17 (Homo sapiens, UniProt Q00537); test: Binding affinity to PCTK2 in SILAC-labeled human MDA-MB-231 cells lysate by mass spectrometry based kinAffinity assay; format: subcellular; how it was run: as §2
[9] = Toxicity in SCID/beige mouse xenografted with human MDA-MB-231 cells assessed as body weight gain at 30 mg/kg, ip bid measured 3 times per week starting at day 12; format: organism-based; settings: in vivo
[10] = target: Hepatocyte growth factor receptor (Homo sapiens, UniProt P08581); test: Binding affinity to c-MET in SILAC-labeled human MDA-MB-231 cells lysate by mass spectrometry based kinAffinity assay; format: subcellular; how it was run: as §2
[11] = Apparent volume of distribution in mouse at 3 mg/kg, iv by LC/MS/MS analysis; settings: in vivo, read-out: Vz
[12] = target: Mitogen-activated protein kinase kinase kinase 3 (Homo sapiens, UniProt Q99759); test: Binding affinity to MAP3K3 in SILAC-labeled human MDA-MB-231 cells lysate by mass spectrometry based kinAffinity assay; format: subcellular; how it was run: as §1
MDA-MB-231 [13] = test: Antitumor activity against human MDA-MB-231 cells xenografted in mouse assessed as tumor growth inhibition at 30 mg/kg, ip bid measured 3 times per week starting at day 12; format: functional, organism-based; how it was run: as §4
[14] = target: Delta(3,5)-Delta(2,4)-dienoyl-CoA isomerase, mitochondrial (Homo sapiens, UniProt Q13011); test: Binding affinity to ECH1 in SILAC-labeled human MDA-MB-231 cells lysate by mass spectrometry based kinAffinity assay; format: subcellular; how it was run: as §1
[15] = target: Tyrosine-protein kinase JAK3 (Homo sapiens) (UniProt P52333); test: Inhibition of JAK3 (unknown origin) using fluorescence labeled peptide as substrate at 10 uM by IMAP assay
[16] = target: Receptor tyrosine-protein kinase erbB-2 (Homo sapiens) (UniProt P04626); test: Inhibition of ERBB2 (unknown origin) using biotinylated peptide as substrate at 10 uM by TR-FRET assay
How it was run: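 HTRF (TR-FRET) kinase assay at 10 µmol/L compound, in triplicate. A biotinylated kinase-specific peptide is phosphorylated. Detection uses a europium cryptate-labeled anti-phospho-residue antibody as donor and XL665-streptavidin as acceptor. Result is percent inhibition.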

[17] = target: Tyrosine-protein kinase SYK (Homo sapiens) (UniProt P43405); test: Binding affinity to SYK (unknown origin) at 10 uM
[18] = target: Epithelial discoidin domain-containing receptor 1 (Homo sapiens) (UniProt Q08345); test: Binding affinity to DDR1 (unknown origin) at 10 uM
[19] = target: Proto-oncogene tyrosine-protein kinase receptor Ret (Homo sapiens) (UniProt P07949); test: Inhibition of RET (unknown origin) using fluorescence labeled peptide as substrate at 10 uM by IMAP assay
How it was run: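 Kinase selectivity profiling, run by a contract lab, with the test compound at 10 µmol/L in triplicate. In the IMAP format, the kinase phosphorylates a fluorescently labelled substrate peptide in solution. A binding solution of trivalent metal-based nanoparticles is then added to capture the phosphopeptide, and the drop in rotational speed is read as fluorescence polarization. Results are given as percent inhibition of each kinase.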

[20] = target: Epithelial discoidin domain-containing receptor 1 (Homo sapiens) (UniProt Q08345); test: Inhibition of DDR1 (unknown origin) using biotinylated peptide as substrate at 10 uM by TR-FRET assay
[21] = target: Tyrosine-protein kinase CSK (Homo sapiens, UniProt P41240); test: Inhibition of CSK (unknown origin) using fluorescently-labeled peptide as substrate at 10 uM by IMAP fluorescence polarization assay
[22] = target: Receptor tyrosine-protein kinase erbB-2 (Homo sapiens) (UniProt P04626); test: Binding affinity to ERBB2 (unknown origin) at 10 uM
How it was run: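 HTRF kinase assay for HER2 at 10 µM compound, triplicate: biotinylated peptide phosphorylated, detected by europium cryptate anti-phospho antibody and streptavidin-XL665 TR-FRET; percent inhibition.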

[23] = target: Proto-oncogene tyrosine-protein kinase receptor Ret (Homo sapiens) (UniProt P07949); test: Inhibition of RET (unknown origin) using fluorescently-labeled peptide as substrate at 10 uM by IMAP fluorescence polarization assay

Sequence of Receptor tyrosine-protein kinase erbB-2 (Homo sapiens) (P04626 whole entry): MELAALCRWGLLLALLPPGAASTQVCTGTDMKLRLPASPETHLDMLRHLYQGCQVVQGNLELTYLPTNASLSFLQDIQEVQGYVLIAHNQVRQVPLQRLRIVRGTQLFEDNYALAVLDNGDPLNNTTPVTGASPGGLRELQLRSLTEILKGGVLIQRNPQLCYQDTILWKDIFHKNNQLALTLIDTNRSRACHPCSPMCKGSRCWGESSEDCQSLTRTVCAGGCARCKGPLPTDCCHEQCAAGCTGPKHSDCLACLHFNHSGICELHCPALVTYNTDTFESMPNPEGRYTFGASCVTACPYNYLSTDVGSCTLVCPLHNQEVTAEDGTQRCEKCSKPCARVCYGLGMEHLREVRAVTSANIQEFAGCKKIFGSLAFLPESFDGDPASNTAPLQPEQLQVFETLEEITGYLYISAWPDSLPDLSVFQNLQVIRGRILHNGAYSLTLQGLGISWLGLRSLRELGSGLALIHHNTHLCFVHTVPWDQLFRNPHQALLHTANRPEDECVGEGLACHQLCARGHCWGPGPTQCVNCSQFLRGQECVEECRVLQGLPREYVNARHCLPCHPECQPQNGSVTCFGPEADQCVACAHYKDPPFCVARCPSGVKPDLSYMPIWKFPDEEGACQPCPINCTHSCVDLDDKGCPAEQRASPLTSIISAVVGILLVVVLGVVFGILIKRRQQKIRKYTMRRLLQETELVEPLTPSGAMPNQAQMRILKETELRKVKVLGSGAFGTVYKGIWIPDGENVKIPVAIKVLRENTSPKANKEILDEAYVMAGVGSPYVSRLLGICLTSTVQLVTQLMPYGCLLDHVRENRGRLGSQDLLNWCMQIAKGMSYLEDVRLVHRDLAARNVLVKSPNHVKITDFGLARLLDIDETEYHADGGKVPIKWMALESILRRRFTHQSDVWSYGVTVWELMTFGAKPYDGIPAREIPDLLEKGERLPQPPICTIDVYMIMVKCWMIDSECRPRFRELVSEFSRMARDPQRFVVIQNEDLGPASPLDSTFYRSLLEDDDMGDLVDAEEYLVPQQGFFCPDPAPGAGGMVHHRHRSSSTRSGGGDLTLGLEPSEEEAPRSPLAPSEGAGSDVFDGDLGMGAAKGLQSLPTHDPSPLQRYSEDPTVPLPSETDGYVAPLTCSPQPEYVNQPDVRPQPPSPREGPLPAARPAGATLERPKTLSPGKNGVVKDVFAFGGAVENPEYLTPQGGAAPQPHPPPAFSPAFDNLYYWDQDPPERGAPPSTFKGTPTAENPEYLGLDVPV
Sequence of Epithelial discoidin domain-containing receptor 1 (Homo sapiens) (Q08345 whole entry, the tested form may be a part): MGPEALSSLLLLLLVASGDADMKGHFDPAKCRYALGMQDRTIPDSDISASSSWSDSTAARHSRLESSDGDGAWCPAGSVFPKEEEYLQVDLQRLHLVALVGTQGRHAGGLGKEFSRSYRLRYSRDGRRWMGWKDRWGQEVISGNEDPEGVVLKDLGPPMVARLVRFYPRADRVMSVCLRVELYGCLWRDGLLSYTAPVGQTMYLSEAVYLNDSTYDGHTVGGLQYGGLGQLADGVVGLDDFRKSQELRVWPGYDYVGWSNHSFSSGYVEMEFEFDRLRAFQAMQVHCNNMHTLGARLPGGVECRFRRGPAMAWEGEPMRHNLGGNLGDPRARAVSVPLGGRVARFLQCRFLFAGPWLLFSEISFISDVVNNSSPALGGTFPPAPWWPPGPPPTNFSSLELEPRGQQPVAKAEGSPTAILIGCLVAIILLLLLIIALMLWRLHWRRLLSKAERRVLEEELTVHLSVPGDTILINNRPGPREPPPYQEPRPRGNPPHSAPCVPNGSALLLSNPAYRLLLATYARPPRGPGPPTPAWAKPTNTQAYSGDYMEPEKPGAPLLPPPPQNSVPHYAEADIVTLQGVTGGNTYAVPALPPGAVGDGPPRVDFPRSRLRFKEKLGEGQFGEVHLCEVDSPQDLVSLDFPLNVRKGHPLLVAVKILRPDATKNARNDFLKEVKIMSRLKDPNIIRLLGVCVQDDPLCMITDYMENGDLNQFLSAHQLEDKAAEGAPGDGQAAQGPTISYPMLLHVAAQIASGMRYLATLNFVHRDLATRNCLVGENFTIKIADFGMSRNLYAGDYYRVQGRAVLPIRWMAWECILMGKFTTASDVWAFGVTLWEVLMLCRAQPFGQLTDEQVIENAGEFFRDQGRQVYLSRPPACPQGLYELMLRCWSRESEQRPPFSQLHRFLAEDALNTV
Sequence of Proto-oncogene tyrosine-protein kinase receptor Ret (Homo sapiens) (P07949 whole entry): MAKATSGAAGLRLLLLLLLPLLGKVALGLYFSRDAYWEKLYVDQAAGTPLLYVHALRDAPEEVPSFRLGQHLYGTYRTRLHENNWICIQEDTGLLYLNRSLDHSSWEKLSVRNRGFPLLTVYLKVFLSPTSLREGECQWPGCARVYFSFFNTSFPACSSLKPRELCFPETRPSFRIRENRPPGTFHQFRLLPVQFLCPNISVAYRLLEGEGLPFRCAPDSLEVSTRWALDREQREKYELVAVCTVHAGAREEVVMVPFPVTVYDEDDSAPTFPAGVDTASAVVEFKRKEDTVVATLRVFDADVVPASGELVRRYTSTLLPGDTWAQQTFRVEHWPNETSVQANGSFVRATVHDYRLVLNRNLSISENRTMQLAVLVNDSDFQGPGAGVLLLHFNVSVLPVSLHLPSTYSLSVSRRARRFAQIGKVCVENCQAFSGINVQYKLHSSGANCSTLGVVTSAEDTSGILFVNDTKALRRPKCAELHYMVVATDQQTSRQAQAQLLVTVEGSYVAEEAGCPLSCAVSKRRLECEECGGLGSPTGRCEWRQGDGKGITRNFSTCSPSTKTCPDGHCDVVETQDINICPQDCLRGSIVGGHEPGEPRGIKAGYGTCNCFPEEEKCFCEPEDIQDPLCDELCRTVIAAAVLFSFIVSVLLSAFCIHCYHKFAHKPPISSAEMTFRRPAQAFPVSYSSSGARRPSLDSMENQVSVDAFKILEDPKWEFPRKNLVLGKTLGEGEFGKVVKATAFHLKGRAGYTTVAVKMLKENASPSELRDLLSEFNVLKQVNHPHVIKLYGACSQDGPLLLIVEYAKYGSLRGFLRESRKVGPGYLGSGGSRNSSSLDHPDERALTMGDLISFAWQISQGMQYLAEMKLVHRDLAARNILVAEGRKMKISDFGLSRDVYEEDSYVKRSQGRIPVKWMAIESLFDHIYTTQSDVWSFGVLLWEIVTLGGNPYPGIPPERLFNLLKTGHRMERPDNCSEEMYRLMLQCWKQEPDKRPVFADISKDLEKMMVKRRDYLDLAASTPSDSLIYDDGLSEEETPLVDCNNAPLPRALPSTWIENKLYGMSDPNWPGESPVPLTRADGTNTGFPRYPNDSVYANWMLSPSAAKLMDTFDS
Sequence of Tyrosine-protein kinase CSK (P41240 2-450 limits assumed): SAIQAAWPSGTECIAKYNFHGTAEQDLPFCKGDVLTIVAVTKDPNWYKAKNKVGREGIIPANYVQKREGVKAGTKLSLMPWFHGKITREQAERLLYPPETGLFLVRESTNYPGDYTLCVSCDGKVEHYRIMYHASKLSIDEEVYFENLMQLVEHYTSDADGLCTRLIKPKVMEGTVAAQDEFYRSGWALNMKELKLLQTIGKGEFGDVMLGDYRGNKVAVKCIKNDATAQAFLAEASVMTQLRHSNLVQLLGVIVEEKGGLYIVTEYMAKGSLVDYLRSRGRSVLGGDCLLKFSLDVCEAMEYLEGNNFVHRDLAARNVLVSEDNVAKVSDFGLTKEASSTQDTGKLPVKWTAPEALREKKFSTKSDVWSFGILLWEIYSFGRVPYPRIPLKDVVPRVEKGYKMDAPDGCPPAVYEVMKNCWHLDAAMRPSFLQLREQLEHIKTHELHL
Sequence of Tyrosine-protein kinase JAK3 (Homo sapiens) (P52333 whole entry): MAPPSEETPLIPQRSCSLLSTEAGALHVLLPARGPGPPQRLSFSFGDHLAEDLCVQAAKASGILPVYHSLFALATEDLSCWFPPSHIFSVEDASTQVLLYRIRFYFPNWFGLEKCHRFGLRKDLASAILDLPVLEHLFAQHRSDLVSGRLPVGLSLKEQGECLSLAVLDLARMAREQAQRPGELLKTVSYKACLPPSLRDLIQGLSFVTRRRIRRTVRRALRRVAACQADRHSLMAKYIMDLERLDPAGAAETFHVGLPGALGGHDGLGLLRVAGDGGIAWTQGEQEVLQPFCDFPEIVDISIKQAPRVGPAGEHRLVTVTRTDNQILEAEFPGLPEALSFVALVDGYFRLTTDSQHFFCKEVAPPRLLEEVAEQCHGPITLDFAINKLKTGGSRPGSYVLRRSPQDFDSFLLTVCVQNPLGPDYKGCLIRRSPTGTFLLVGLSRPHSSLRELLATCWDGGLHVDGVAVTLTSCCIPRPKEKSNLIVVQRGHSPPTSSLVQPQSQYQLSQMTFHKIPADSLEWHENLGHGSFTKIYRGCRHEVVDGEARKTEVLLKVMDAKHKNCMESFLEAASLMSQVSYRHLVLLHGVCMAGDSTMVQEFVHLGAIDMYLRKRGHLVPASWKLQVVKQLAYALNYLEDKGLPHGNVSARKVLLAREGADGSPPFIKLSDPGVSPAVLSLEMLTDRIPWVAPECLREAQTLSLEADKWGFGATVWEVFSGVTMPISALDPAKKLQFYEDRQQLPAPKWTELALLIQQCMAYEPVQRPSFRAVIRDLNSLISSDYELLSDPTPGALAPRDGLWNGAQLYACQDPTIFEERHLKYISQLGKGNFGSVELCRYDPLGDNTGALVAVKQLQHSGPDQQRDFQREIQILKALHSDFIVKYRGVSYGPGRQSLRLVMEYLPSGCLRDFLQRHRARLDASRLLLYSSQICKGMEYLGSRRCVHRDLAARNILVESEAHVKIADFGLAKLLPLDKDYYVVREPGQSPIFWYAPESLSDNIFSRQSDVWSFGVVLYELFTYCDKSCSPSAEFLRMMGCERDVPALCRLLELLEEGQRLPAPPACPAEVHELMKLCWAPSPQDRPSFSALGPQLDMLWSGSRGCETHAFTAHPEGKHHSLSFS

**Q.** With `COc1cc2c(Oc3ccc(NS(=O)(=O)c4c(F)cccc4F)cc3F)ccnc2cc1OCCCN1CCN(C)CC1` as the molecule, how does the “Kd(free)” value [1] read?
**A.** 9237 nM

**Q.** What about the “Kd(free)” value [2] of the same molecule?
**A.** 2090 nM

**Q.** With `COc1cc2c(Oc3ccc(NS(=O)(=O)c4cc(F)ccc4F)cc3F)ccnc2cc1OCCCN1CCCC(C)C1` (stereo not drawn) as the molecule, how does the Activity [3] read?
**A.** Non-Toxic

**Q.** And the Activity [4]?
**A.** 40%

**Q.** What about the T/C [5] of the same molecule?
**A.** 118%

**Q.** And the T/C [6]?
**A.** 127%

**Q.** Which Activity (MDA-MB-231 [7]) does the source give for `COc1cc2c(Oc3ccc(NS(=O)(=O)c4cc(F)ccc4F)cc3F)ccnc2cc1OCCCN1CCN(C)CC1` here?
**A.** 65.7%

**Q.** And the “Kd(free)” value [8]?
**A.** > 7651 nM

**Q.** What about the Activity [9] of the same molecule?
**A.** Toxic

**Q.** What about the “Kd(free)” value [10] of the same molecule?
**A.** 41 nM

**Q.** And the Vd [11]?
**A.** 10.2 L/kg

**Q.** And the “Kd(free)” value [12]?
**A.** 3133 nM

**Q.** And the TGI (MDA-MB-231 [13])?
**A.** Active

**Q.** What about the “Kd(free)” value [14] of the same molecule?
**A.** 2857 nM

**Q.** For `COc1cc2c(Oc3ccc(NS(=O)(=O)c4ccccc4C(F)(F)F)cc3F)ccnc2cc1OCCCN1CCN(C)CC1`, which inhibition [15] is on record?
**A.** Active

**Q.** What about the inhibition [16] of the same molecule?
**A.** Active

**Q.** What about the inhibition [17] of the same molecule?
**A.** Active

**Q.** What about the inhibition [18] of the same molecule?
**A.** Active

**Q.** And the inhibition [19]?
**A.** Active

**Q.** And the inhibition [20]?
**A.** Active

**Q.** And the inhibition [21]?
**A.** Active

**Q.** And the inhibition [22]?
**A.** Active

**Q.** What about the inhibition [23] of the same molecule?
**A.** Active

— ChEMBL document CHEMBL4371006, “Discovery of N-[4-(Quinolin-4-yloxy)phenyl]benzenesulfonamides as Novel AXL Kinase Inhibitors” (J Med Chem, 2018)
